# Data from ChEMBL document CHEMBL1140750, “Dynamic combinatorial mass spectrometry leads to metallo-beta-lactamase inhibitors” (J Med Chem, 2008).
# pIC50, pKi: −log10 of the molar value.
# Experiment: Inhibition of Bacillus cereus metallo-beta-lactamase BcII by dynamic combinatorial mass spectrometry
# Outline: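 BcII enzyme was preincubated with inhibitor at room temperature in 20 mM HEPES pH 7.0 with 20 µg/mL BSA; inhibitors came from 10 mM DMSO stocks. Imipenem substrate was then added at 20–200 µM, with at least two inhibitor concentrations plus a no-inhibitor control. Hydrolysis was followed by absorbance at 300 or 482 nm at 30 °C. Ki was derived from initial rates by Hanes linearization.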
row,SMILES,pKi
1,O=C(O)C(S)C(S)C(=O)O (stereo not given),3.90
2,"O=C(Cc1ccccc1)NC(CS)C(=O)O (single isomer, unassigned; 9c)",3.81
3,"O=C(CCc1ccccc1)NC(CS)C(=O)O (single isomer, unassigned; 9e)",4.36
4,"O=C(CCc1ccccc1)NC(CS)C(=O)O (single isomer, unassigned; 9f)",4.14

# Other lines, results leading:
row,pKi,SMILES
1,4.87,CC(=O)Nc1ccc(C(=O)N[C@H](CS)C(=O)O)cc1
2,5.08,CC(C)(C)c1ccc(C(=O)N[C@H](CS)C(=O)O)cc1
3,4.55,"O=C(NC(CS)C(=O)O)c1ccccc1 (single isomer, unassigned; 9a)"
4,6.13,"O=C(NC(CS)C(=O)O)c1ccccc1 (single isomer, unassigned; 9b)"
5,4.28,"O=C(Cc1ccccc1)NC(CS)C(=O)O (single isomer, unassigned; 9d)"

# Experiment: Inhibition of metallo-beta-lactamase IMP1
row,pIC50,SMILES
1,3.77,O=C(O)CCS [MERCAPTOPROPIONIC ACID]
